From ChEMBL document CHEMBL3227917, “Structure-activity relationships of dimeric Catharanthus alkaloids. 2. Experimental antitumor activities of N-substituted deacetylvinblastine amide (vindesine) sulfates” (J Med Chem, 1979)

What was measured:
CHO [1] = test: Mitotic arrest in CHO cells assessed as increase in cell accumulation at 0.002 ug/ml; format: functional, Cricetulus griseus
How it was run: (§1)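 Chinese hamster ovary cells in tissue culture, scored for mitotic arrest as increase in cells in mitotic arrest over control: +++, 40–50%; ++, 15–40%; +, 10–15%; ±, 7–10%; –, 3–7%. Cytotoxicity noted separately.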

[2] = Antitumor activity against mouse Gardner lymphosarcoma allografted in C3H mouse assessed as tumor growth inhibition at 0.40 mg/kg, ip administered daily for 8 to 10 days; format: functional; settings: route intraperitoneal, read-out: TGI
How it was run: (§2)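 Gardner lymphosarcoma in C3H mice; sulfate salts unless noted, given ip daily for 8–10 days, treatment starting 8 days after tumor implantation. Tumor growth inhibition scored as –, 0–25%; +, 26–50%; ++, 51–75%; +++, 76–100%; T, lethal to ≥5 of 10 animals per group. Average of one or more tests.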

Mus musculus [3] = test: Toxicity in mouse assessed as body weight at 0.5 mg/kg, ip administered twice per week for 4 weeks, then three doses per week for 3 weeks and finally six doses per week for 2 weeks measured at week 9 (reference value: 18.5 +/- 0.5 gms); settings: in vivo
[4] = Antitumor activity against mouse P1534 cells allografted in DBA2 mouse assessed as tumor growth inhibition at 0.25 mg/kg, ip administered daily for 8 to 10 days; format: functional; settings: route intraperitoneal, read-out: TGI
How it was run: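 P1534(J) leukemia implanted sc in DBA2 mice; sulfate salts dosed ip daily for 8–10 days. Growth inhibition scored –, 0–25%; +, 26–50%; ++, 51–75%; +++, 76–100%; T, lethal to ≥5 of 10 animals per group. Average of one or more tests.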

[5] = Antitumor activity against mouse Gardner lymphosarcoma allografted in C3H mouse assessed as tumor growth inhibition at 0.10 mg/kg, ip administered daily for 8 to 10 days; format: functional; settings: route intraperitoneal, read-out: TGI; how it was run: as §2
[6] = Antitumor activity against mouse Ridgway osteogenic sarcoma allografted in AKR mouse assessed as tumor growth inhibition at 0.10 mg/kg, ip administered daily for 8 to 10 days compound treatment commenced 8 days after tumor implantation; format: functional; settings: route intraperitoneal, read-out: TGI
CHO [7] = test: Mitotic arrest in CHO cells assessed as increase in cell accumulation at 0.02 ug/ml; format: functional, Cricetulus griseus; how it was run: as §1
[8] = Antitumor activity against mouse Gardner lymphosarcoma allografted in C3H mouse assessed as tumor growth inhibition at 0.20 mg/kg, ip administered daily for 8 to 10 days; format: functional; settings: route intraperitoneal, read-out: TGI; how it was run: as §2
[9] = Antitumor activity against mouse Gardner lymphosarcoma allografted in C3H mouse assessed as tumor growth inhibition at 0.05 mg/kg, ip administered daily for 8 to 10 days; format: functional; settings: route intraperitoneal, read-out: TGI; how it was run: as §2
[10] = Antitumor activity against mouse Gardner lymphosarcoma allografted in C3H mouse assessed as tumor growth inhibition at 0.30 mg/kg, ip administered daily for 8 to 10 days; format: functional; settings: route intraperitoneal, read-out: TGI; how it was run: as §2
[11] = Antitumor activity against mouse Ridgway osteogenic sarcoma allografted in AKR mouse assessed as tumor growth inhibition at 0.20 mg/kg, ip administered daily for 8 to 10 days compound treatment commenced 8 days after tumor implantation; format: functional; settings: route intraperitoneal, read-out: TGI
[12] = Antitumor activity against mouse Ridgway osteogenic sarcoma allografted in AKR mouse assessed as tumor growth inhibition at 0.40 mg/kg, ip administered daily for 8 to 10 days compound treatment commenced 8 days after tumor implantation; format: functional; settings: route intraperitoneal, read-out: TGI
[13] = Antitumor activity against mouse Ridgway osteogenic sarcoma allografted in AKR mouse assessed as tumor growth inhibition at 0.30 mg/kg, ip administered daily for 8 to 10 days compound treatment commenced 8 days after tumor implantation; format: functional; settings: route intraperitoneal, read-out: TGI
[14] = Antitumor activity against mouse Ridgway osteogenic sarcoma allografted in AKR mouse assessed as tumor growth inhibition at 0.05 mg/kg, ip administered daily for 8 to 10 days compound treatment commenced 8 days after tumor implantation; format: functional; settings: route intraperitoneal, read-out: TGI
Mus musculus [15] = test: Toxicity in C3H mouse allografted with mouse Gardner lymphosarcoma assessed as lethality at 0.5 mg/kg, ip administered daily for 8 to 10 days; format: organism-based; design: dose 0.5 mg/kg, route intraperitoneal; settings: in vivo
How it was run: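 Tumor-bearing mice given sulfate salts ip daily for 8–10 days; values are the average of one or more tests. Toxic means lethal to ≥5 of 10 animals per group.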

CHO [16] = test: Mitotic arrest in CHO cells assessed as increase in cell accumulation at 2 ug/ml; format: functional, Cricetulus griseus; how it was run: as §1
CHO [17] = test: Mitotic arrest in CHO cells assessed as increase in cell accumulation at 0.2 ug/ml; format: functional, Cricetulus griseus; how it was run: as §1

SMILES | Activity (CHO [1]) [%] | inhibition in vivo at 0.4 mg/kg [2] [%] | Activity (Mus musculus [3]) [g] | inhibition in vivo at 0.25 mg/kg [4] [%] | inhibition in vivo at 0.1 mg/kg [5] [%] | inhibition in vivo at 0.1 mg/kg [6] [%] | Activity (CHO [7]) [%] | inhibition in vivo at 0.2 mg/kg [8] [%] | inhibition in vivo at 0.05 mg/kg [9] [%] | inhibition in vivo at 0.3 mg/kg [10] [%] | inhibition in vivo at 0.2 mg/kg [11] [%] | inhibition in vivo at 0.4 mg/kg [12] [%] | inhibition in vivo at 0.3 mg/kg [13] [%] | inhibition in vivo at 0.05 mg/kg [14] [%] | Activity (Mus musculus [15]) | Activity (CHO [16]) [%] | Activity (CHO [17]) [%]
CC[C@]1(O)C[C@H]2CN(CCc3c([nH]c4ccccc34)[C@@](C(=O)OC)(c3cc4c(cc3OC)N(C)[C@H]3[C@@](O)(C(=O)NC)[C@H](O)[C@]5(CC)C=CCN6CC[C@]43[C@@H]65)C2)C1.O=S(=O)(O)O | 3 | 76 | 24.6 | 76 | 0 | 0 | 15 | 76 | 0 | 76 | 51 | 76 | 76 | 0 | Toxic | – | –
CC[C@]1(O)C[C@@H]2C[C@](C(=O)OC)(c3cc4c(cc3OC)N(C)[C@H]3[C@@](O)(C(N)=O)[C@H](O)[C@]5(CC)C=CCN6CC[C@]43[C@@H]65)c3[nH]c4ccccc4c3CC[N+]([O-])(C2)C1 | – | – | – | – | – | – | – | – | – | – | – | – | – | – | – | 15 | 7
